In brackets after ≈: the same amount, converted by molar mass.
What was measured:
[1] = Inhibition of Staphylococcus aureus tyrosyl-tRNA synthetase expressed in Escherichia coli assessed as reduction in tRNA aminoacylation pre-incubated for 10 mins before addition of Escherichia coli MRE600 tRNA and L-tyrosine
How it was run: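 Tritiated tyrosine aminoacylation at 37°C. Mix (final): 100 mM Tris/Cl pH 7.9, 50 mM KCl, 16 mM MgCl2, 5 mM ATP, 3 mM DTT, 4 mg/ml E. coli MRE600 tRNA, 10 µM L-tyrosine including 0.3 µM L-[ring-3,5-3H]tyrosine. TyrRS (0.2 nM) preincubated 10 min at room temperature with a range of inhibitor concentrations. TCA precipitation onto filters, scintillation counting. Linear rates, under 50% tRNA acylation; IC50 at half activity.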

Staphylococcus aureus = assay: Antimicrobial activity against Staphylococcus aureus ATCC 6538 by MTT assay; assay type: functional
How it was run: (§1)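 Broth microdilution in LB medium with MTT read-out. Compound stock 1000 µg/ml in DMSO, diluted serially with sterile medium (50% v/v DMSO in PBS). Inoculum about 10^5 cfu/mL, incubated at 37°C. Then 3 mg/mL MTT in PBS added, 4-5 h at room temperature. Dye extracted with 10% SDS containing 5% isopropanol and HCl for 8-10 h. Absorbance at 570 nm gives MIC50.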

Escherichia coli = assay: Antimicrobial activity against Escherichia coli ATCC 8739 by MTT assay; assay type: functional; how it was run: as §1
Pseudomonas aeruginosa = assay: Antimicrobial activity against Pseudomonas aeruginosa ATCC 9027 by MTT assay; assay type: functional; how it was run: as §1

| SMILES | IC50 [1] | MIC50 (Staphylococcus aureus) | MIC50 (Escherichia coli) | MIC50 (Pseudomonas aeruginosa) |
| --- | --- | --- | --- | --- |
| CC1(C)O[C@@H]2[C@H](O1)[C@@H](COC(=O)Cc1ccc(F)cc1)O[C@H]2n1cnc2c(N)ncnc21 | 7.1 µM | > 100 µg/mL | 76.2 µg/mL (≈ 172 µM) | 24.8 µg/mL (≈ 55.9 µM) |
| CC1(C)O[C@@H]2[C@H](O1)[C@@H](COC(=O)Cc1ccc(Br)cc1)O[C@H]2n1cnc2c(N)ncnc21 | 5.6 µM | > 100 µg/mL | > 100 µg/mL | 21.2 µg/mL (≈ 42 µM) |
| CC1(C)O[C@@H]2[C@H](O1)[C@@H](COC(=O)Cc1cccc(F)c1)O[C@H]2n1cnc2c(N)ncnc21 | 1.1 µM | > 100 µg/mL | 60.3 µg/mL (≈ 136 µM) | 12.9 µg/mL (≈ 29.1 µM) |
| CC1(C)O[C@@H]2[C@H](O1)[C@@H](COC(=O)Cc1ccc(O)cc1)O[C@H]2n1cnc2c(N)ncnc21 | 19 µM | > 100 µg/mL | 44.6 µg/mL (≈ 101 µM) | 17.4 µg/mL (≈ 39.4 µM) |
| CC1(C)O[C@@H]2[C@H](O1)[C@@H](COC(=O)Cc1ccccc1O)O[C@H]2n1cnc2c(N)ncnc21 | 55 µM | > 100 µg/mL | 37.2 µg/mL (≈ 84.3 µM) | 23 µg/mL (≈ 52.1 µM) |
| CC1(C)O[C@@H]2[C@H](O1)[C@@H](COC(=O)Cc1cccc(O)c1)O[C@H]2n1cnc2c(N)ncnc21 | 9.6 µM | > 100 µg/mL | 18.9 µg/mL (≈ 42.8 µM) | 25.9 µg/mL (≈ 58.7 µM) |
| Cc1ccc(CC(=O)OC[C@H]2O[C@@H](n3cnc4c(N)ncnc43)[C@@H]3OC(C)(C)O[C@@H]32)cc1 | 17 µM | > 100 µg/mL | 27 µg/mL (≈ 61.4 µM) | 14.1 µg/mL (≈ 32.1 µM) |
| COc1ccc(CC(=O)OC[C@H]2O[C@@H](n3cnc4c(N)ncnc43)[C@@H]3OC(C)(C)O[C@@H]32)cc1OC | > 100 µM | > 100 µg/mL | 47.3 µg/mL (≈ 97.4 µM) | 30.1 µg/mL (≈ 62 µM) |
| CC1(C)O[C@@H]2[C@H](O1)[C@@H](COC(=O)Cc1ccccc1Cl)O[C@H]2n1cnc2c(N)ncnc21 | 47 µM | > 100 µg/mL | 29 µg/mL (≈ 63.1 µM) | 28 µg/mL (≈ 60.9 µM) |
| CC1(C)O[C@@H]2[C@H](O1)[C@@H](COC(=O)Cc1ccccc1F)O[C@H]2n1cnc2c(N)ncnc21 | 44 µM | > 100 µg/mL | 25.7 µg/mL (≈ 58 µM) | 25.5 µg/mL (≈ 57.5 µM) |
| Nc1ncnc2c1ncn2[C@@H]1O[C@H](COC(=O)Cc2cccc(Br)c2)[C@@H](O)[C@H]1O | 3.3 µM | > 100 µg/mL | 38.1 µg/mL (≈ 82.1 µM) | 27.4 µg/mL (≈ 59 µM) |
| Nc1ncnc2c1ncn2[C@@H]1O[C@H](COC(=O)Cc2ccc(F)cc2)[C@@H](O)[C@H]1O | 7.7 µM | > 100 µg/mL | > 100 µg/mL | 26.1 µg/mL (≈ 64.7 µM) |
| Nc1ncnc2c1ncn2[C@@H]1O[C@H](COC(=O)Cc2cccc(O)c2)[C@@H](O)[C@H]1O | 9.3 µM | > 100 µg/mL | 37 µg/mL (≈ 92.2 µM) | 27.3 µg/mL (≈ 68 µM) |
| COc1ccc(CC(=O)OC[C@H]2O[C@@H](n3cnc4c(N)ncnc43)[C@H](O)[C@@H]2O)cc1OC | > 100 µM | > 100 µg/mL | 16.5 µg/mL (≈ 37 µM) | 10.2 µg/mL (≈ 22.9 µM) |
| Nc1ncnc2c1ncn2[C@@H]1O[C@H](COC(=O)Cc2ccccc2Cl)[C@@H](O)[C@H]1O | 47 µM | > 100 µg/mL | 7.4 µg/mL (≈ 17.6 µM) | 26.7 µg/mL (≈ 63.6 µM) |
| CCCC(=O)OC[C@H]1O[C@@H](n2cnc3c(N)ncnc32)[C@H](O)[C@@H]1O | 65 µM | > 100 µg/mL | > 100 µg/mL | 87.3 µg/mL (≈ 259 µM) |
| CCCCCCCC(=O)OC[C@H]1O[C@@H](n2cnc3c(N)ncnc32)[C@H](O)[C@@H]1O | 93 µM | > 100 µg/mL | > 100 µg/mL | > 100 µg/mL |
| CCCCCCCCCC(=O)OC[C@H]1O[C@@H](n2cnc3c(N)ncnc32)[C@H](O)[C@@H]1O | > 100 µM | > 100 µg/mL | > 100 µg/mL | > 100 µg/mL |
| Nc1ncnc2c1ncn2[C@@H]1O[C@H](COC(=O)c2ccc(Cl)cc2)[C@@H](O)[C@H]1O | 43 µM | > 100 µg/mL | 28.1 µg/mL (≈ 69.2 µM) | 19.3 µg/mL (≈ 47.6 µM) |
| O=C(O)c1cn(C2CC2)c2cc(N3CCNCC3)c(F)cc2c1=O [CIPROFLOXACIN] | – | – | 0.67 µg/mL (≈ 2.02 µM) | 0.1 µg/mL (≈ 0.302 µM) |

Further lines, results first:

| IC50 [1] | MIC50 (Staphylococcus aureus) | MIC50 (Escherichia coli) | MIC50 (Pseudomonas aeruginosa) | SMILES |
| --- | --- | --- | --- | --- |
| 39 µM | 67.4 µg/mL (≈ 181 µM) | 33.7 µg/mL (≈ 90.7 µM) | 21.9 µg/mL (≈ 59 µM) | Nc1ncnc2c1ncn2[C@@H]1O[C@H](COC(=O)c2ccccc2)[C@@H](O)[C@H]1O |
| – | > 100 µg/mL | 77.6 µg/mL (≈ 251 µM) | 58.2 µg/mL (≈ 188 µM) | CC(=O)OC[C@H]1O[C@@H](n2cnc3c(N)ncnc32)[C@H](O)[C@@H]1O |
| 77 µM | > 100 µg/mL | > 100 µg/mL | > 100 µg/mL | CCCCCC(=O)OC[C@H]1O[C@@H](n2cnc3c(N)ncnc32)[C@H](O)[C@@H]1O |
| 3.7 µM | 38.3 µg/mL (≈ 75.9 µM) | 40.6 µg/mL (≈ 80.5 µM) | 18.8 µg/mL (≈ 37.3 µM) | CC1(C)O[C@@H]2[C@H](O1)[C@@H](COC(=O)Cc1cccc(Br)c1)O[C@H]2n1cnc2c(N)ncnc21 |
| 6.3 µM | 44.9 µg/mL (≈ 97.6 µM) | 27.8 µg/mL (≈ 60.4 µM) | 22 µg/mL (≈ 47.8 µM) | CC1(C)O[C@@H]2[C@H](O1)[C@@H](COC(=O)Cc1cccc(Cl)c1)O[C@H]2n1cnc2c(N)ncnc21 |
| 8.4 µM | 7.2 µg/mL (≈ 15.7 µM) | 15.2 µg/mL (≈ 33.1 µM) | 30.6 µg/mL (≈ 66.5 µM) | CC1(C)O[C@@H]2[C@H](O1)[C@@H](COC(=O)Cc1ccc(Cl)cc1)O[C@H]2n1cnc2c(N)ncnc21 |
| > 100 µM | 40.2 µg/mL (≈ 81.3 µM) | 34 µg/mL (≈ 68.8 µM) | 19.3 µg/mL (≈ 39 µM) | CC1(C)O[C@@H]2[C@H](O1)[C@@H](COC(=O)Cc1ccc(Cl)c(Cl)c1)O[C@H]2n1cnc2c(N)ncnc21 |
| 6 µM | 49.2 µg/mL (≈ 117 µM) | 20.2 µg/mL (≈ 48.1 µM) | 35.1 µg/mL (≈ 83.6 µM) | Nc1ncnc2c1ncn2[C@@H]1O[C@H](COC(=O)Cc2cccc(Cl)c2)[C@@H](O)[C@H]1O |
| 5.2 µM | 42.2 µg/mL (≈ 90.9 µM) | 88.9 µg/mL (≈ 191 µM) | 19.3 µg/mL (≈ 41.6 µM) | Nc1ncnc2c1ncn2[C@@H]1O[C@H](COC(=O)Cc2ccc(Br)cc2)[C@@H](O)[C@H]1O |
| 8.1 µM | 13.8 µg/mL (≈ 32.9 µM) | 7.7 µg/mL (≈ 18.3 µM) | 19.9 µg/mL (≈ 47.4 µM) | Nc1ncnc2c1ncn2[C@@H]1O[C@H](COC(=O)Cc2ccc(Cl)cc2)[C@@H](O)[C@H]1O |
| 0.8 µM | 9.2 µg/mL (≈ 22.8 µM) | 1.3 µg/mL (≈ 3.22 µM) | 0.08 µg/mL (≈ 0.198 µM) | Nc1ncnc2c1ncn2[C@@H]1O[C@H](COC(=O)Cc2cccc(F)c2)[C@@H](O)[C@H]1O |
| 23 µM | 44.3 µg/mL (≈ 110 µM) | 9.8 µg/mL (≈ 24.4 µM) | 25.9 µg/mL (≈ 64.5 µM) | Nc1ncnc2c1ncn2[C@@H]1O[C@H](COC(=O)Cc2ccc(O)cc2)[C@@H](O)[C@H]1O |
| 44 µM | 37.8 µg/mL (≈ 94.2 µM) | 15.9 µg/mL (≈ 39.6 µM) | 26 µg/mL (≈ 64.8 µM) | Nc1ncnc2c1ncn2[C@@H]1O[C@H](COC(=O)Cc2ccccc2O)[C@@H](O)[C@H]1O |
| 15 µM | 47.4 µg/mL (≈ 119 µM) | 16.4 µg/mL (≈ 41.1 µM) | 11.8 µg/mL (≈ 29.5 µM) | Cc1ccc(CC(=O)OC[C@H]2O[C@@H](n3cnc4c(N)ncnc43)[C@H](O)[C@@H]2O)cc1 |
| 97 µM | 48.5 µg/mL (≈ 107 µM) | 19.4 µg/mL (≈ 42.7 µM) | 21.4 µg/mL (≈ 47.1 µM) | Nc1ncnc2c1ncn2[C@@H]1O[C@H](COC(=O)Cc2ccc(Cl)c(Cl)c2)[C@@H](O)[C@H]1O |
| 40 µM | 51.4 µg/mL (≈ 127 µM) | 23.6 µg/mL (≈ 58.5 µM) | 35.8 µg/mL (≈ 88.8 µM) | Nc1ncnc2c1ncn2[C@@H]1O[C@H](COC(=O)Cc2ccccc2F)[C@@H](O)[C@H]1O |
| – | 0.54 µg/mL | – | – | CC1(C)S[C@@H]2[C@H](NC(=O)Cc3ccccc3)C(=O)N2[C@H]1C(=O)O [PENICILLIN G SODIUM] |

Source: ChEMBL document CHEMBL3621182, “Adenosine analogs as inhibitors of tyrosyl-tRNA synthetase: Design, synthesis and antibacterial evaluation” (Bioorg Med Chem, 2015)
